Sampled rows, rich in hits. Any-hit rate of the full collection: about 2.6%.
mABHD4 FP = ABHD4 (mouse) inhibition, primary FP screen | Q8VD66 | purified mABHD4, FP-Rh probe fluorescence polarization | 0.54% of 370,000 active | AID 720543 | inhibition, % at 8.92 µM;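 active = inhibition exceeding the mean over every tested compound plus 3 SD, cut at about 30% in these data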;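 note: 0% = plate median of compound wells and 100% = S159A mutant with DMSO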
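Assay system: Wild-type mouse ABHD4 protein | Medium: HEPES pH 7.0 buffer, 150 mM NaCl, 0.01% Pluronic F-127 | Incubation: Enzyme–compound pre-incubation 45 min, then probe 60 min, both 25 °C | Technique: Fluorescence polarization with parallel and perpendicular emission, 525/598 nm | Evaluation: % inhibition of FP-Rh probe binding versus controls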
HTRA1 inh = inhibitors of human serine peptidase HTRA1; Q92743; recombinant HTRA1, FP-rhodamine activity-based probe, fluorescence polarization; inhibition, % at 5.96 µM; 0.5% of 340,000 active; in the data active = inhibition above about 36%;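 note: 0% = enzyme with DMSO and 100% = wells lacking enzyme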
SIAE inh = blocks human sialic acid acetylesterase; SIAE FP-Rh probe binding, fluorescence polarization; inhibition, % at 9.66 µM; 0.69% of 370,000 active;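 active = inhibition above a cutoff: mean of compounds within the control limits plus 3 SD of those, cut at about 17% in these data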;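 note: 0% = plate median of compound wells and 100% = probe without SIAE protein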
PRMT1 FP inh = inhibitors of human PRMT1; recombinant PRMT1, activity-based probe fluorescence polarization; inhibition, % at 2.79 µM; 1.3% of 370,000 active;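 active = inhibition above about 21% made by adding two undisclosed values, limit read from the data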
Target sequence (Q99873 whole entry, looked up): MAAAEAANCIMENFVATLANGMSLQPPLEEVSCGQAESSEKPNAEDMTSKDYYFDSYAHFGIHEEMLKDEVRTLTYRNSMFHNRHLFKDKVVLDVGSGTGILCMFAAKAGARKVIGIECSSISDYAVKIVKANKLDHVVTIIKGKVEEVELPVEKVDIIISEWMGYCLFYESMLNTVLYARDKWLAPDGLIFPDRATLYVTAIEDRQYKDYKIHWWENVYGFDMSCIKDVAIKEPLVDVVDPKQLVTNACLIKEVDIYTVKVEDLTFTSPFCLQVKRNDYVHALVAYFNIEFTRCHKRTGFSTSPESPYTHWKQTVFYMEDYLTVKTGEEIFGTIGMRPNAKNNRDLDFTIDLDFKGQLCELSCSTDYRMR
TCR-CD3 inh = blocks the human TCR-CD3 interaction; AID 651800; TAMRA-labeled TCR probe fluorescence, biochemical; inhibition, % at 9.4 µM; 0.37% of 360,000 active; in the data active = inhibition above about 19%;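 note: recombinant mutant TCR 2C K166C tagged with TAMRA read by polarization; 0% = receptor in buffer alone and 100% = receptor with positive control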
An asterisk follows results filed as active; . = no result shown.

SMILES	mABHD4 FP	HTRA1 inh	SIAE inh	PRMT1 FP inh	TCR-CD3 inh
CCCCNc1cccc2c1S(=O)(=O)N[C@H](C)CO2	-4.1	.	-0.1	-1.6	2.6
COc1ccc(C(=O)NCc2ccc3c(c2)cc(C)n3C)cc1OC	16.7	12.2	-1.6	24.3*	8.3
Cc1[nH]c2ccccc2c1CC(=O)Nc1ccc(N(C)c2cccnc2)c(-c2cccc(Cl)c2)c1	30.1*	.	4.2	1.7	-4.0
COc1ccc(NC(=O)Nc2ccc3c(c2)C(=O)N([C@H](C)CO)C[C@H](C)[C@@H](CN(C)S(C)(=O)=O)O3)cc1	-5.6	3.6	-0.7	-0.5	-16.1
O=C(c1nc2ccc(Cl)cn2c1CN1CCCC1)N1CCc2ccccc2C1	1.3	8.4	0.0	24.4*	11.0
COc1ccc(C2C(C#N)=C(N)Oc3cc(O)ccc32)cc1Cl (stereo unspecified)	-2.6	-12.4	0.4	0.4	2.4
O=S(=O)(CS(=O)(=O)c1ccc(Br)cc1)c1ccc(Br)cc1	0.8	.	-2.1	8.2	-5.1
COC(=O)Nc1cc(C(=O)c2ccc(Cl)cc2Cl)c[nH]1	-44.9	-12.8	-18.1	23.6*	-38.9
COc1ccc(OC)c(NC(=O)CNC(=O)Cn2cnc3sc(C)cc3c2=O)c1	5.3	3.6	8.8	1.0	4.5
CC(Sc1ccccc1)C(=O)NNC(=O)c1ccncc1 (stereo unspecified)	4.0	-4.8	1.1	21.3*	-5.0
CCOc1ccccc1NC(=O)C1C2C=CC(O2)C1C(=O)O (stereo unspecified)	2.2	0.9	3.1	23.0*	-4.5
CC(c1ccccc1)N1CC(C(=O)Nc2ccc(F)cc2)CC1=O (stereo unspecified)	0.7	-0.7	1.4	-2.0	-1.8
O=[N+]([O-])c1ccc(Nc2ccccc2)c2nonc12	-6.0	3.8	-4.2	0.8	-7.8
CC(C)(C)c1cc(C(c2cccnc2)N2CCN(CCO)CC2)cc(C(C)(C)C)c1O (stereo unspecified)	7.8	-14.9	2.2	22.4*	2.4
Cc1ccc(-c2cc(C(=O)N3CCN(c4ccc(F)cc4)CC3)c3ccccc3n2)o1	-7.6	-33.0	-2.1	7.2	1.1
O=C(/C=C/c1cccc(Cl)c1)c1ccc([N+](=O)[O-])o1	8.0	42.9*	-5.2	17.1	7.0
COc1ccc(NC(=O)CSc2nnc(-c3ccncc3)o2)c(OC)c1	4.4	13.3	3.6	-0.1	0.6
O=C1C(Cl)=C(Nc2ccccc2O)C(=O)N1c1ccccc1	28.3	8.1	4.3	21.8*	8.3
Cc1ccc(O)c(NC2=C(Cl)C(=O)N(Cc3ccccc3)C2=O)c1	26.1	-11.9	7.3	24.2*	-0.3
CC(C)(C)c1ccc(C(=O)NC(=O)COC(=O)CCS(=O)(=O)c2ccccc2)cc1	-1.9	-5.8	-4.8	-2.1	0.9
CCOC(=O)NC1(Nc2cccc(Cl)c2)Oc2ccccc2O1	32.4*	20.7	12.4	19.3	6.3
O=C(Nc1cccc(C(F)(F)F)c1)Oc1ccc(Cl)c2cccnc12	-34.6	45.8*	-16.1	-9.3	3.8
Cn1nc([N+](=O)[O-])c(C(C#N)c2ccccn2)c(Cl)c1=O (stereo unspecified)	16.8	10.2	8.6	18.8	4.1
COc1ccc(S(=O)(=O)N2CCC(C(=O)N(C)Cc3ccc(C)o3)CC2)cc1OC	4.7	-1.1	1.0	23.9*	4.4
Cc1cc(/C=C2\SC(=S)NC2=O)c(C)n1C	20.7	28.9	-1.9	22.5*	6.0
SMILES	mABHD4 FP	HTRA1 inh	SIAE inh	PRMT1 FP inh	TCR-CD3 inh
Cc1cccc(-c2n[nH]c(=S)n2/N=C/c2ccc(C)o2)c1	-12.6	2.6	0.8	21.7*	-1.1
Cn1nc(C#N)c(=O)[nH]c1=O	-2.8	2.2	-6.5	3.8	-6.0
CN(C)S(=O)(=O)c1cccc(-c2nnc(SCCNCCO)n2-c2ccc(F)cc2)c1	30.6*	-10.5	11.5	2.5	-1.7
c1ccc(CNc2c3ccccc3nc3ccccc23)cc1	-6.7	0.6	-3.0	0.7	-3.2
CN(C)c1ccc(C(O)c2cc3ccccc3s2)cc1 (stereo unspecified)	2.0	-1.3	0.9	0.1	-11.0
COc1cc2c(cc1OC)-c1cc3ccc4c(c3c[n+]1CC2)OCO4	11.8	5.9	8.1	56.8*	2.2
COc1ccc(NC(=O)CC(C)NCCCN2CCCC2=O)cc1 (stereo unspecified)	3.9	-0.8	8.0	-3.5	5.4
C=CCn1c(O)c(CN2CCCCC2)c(C)c(C#N)c1=O	-7.5	5.3	-18.2	22.3*	-15.9
Cc1oc(C)c2c(=O)ccc3c(c12)OC(N)=C(C#N)C3c1ccccc1 (stereo unspecified)	14.9	24.0	6.4	22.2*	-9.3
COc1ccccc1N1CCN(/N=C/c2cccc(O)c2)CC1	5.1	-2.4	4.2	-3.0	1.6
Cc1cccc2c1NC(=O)/C2=C\C(=O)c1cccs1	13.3	-3.7	5.1	2.0	6.4
CCOC(=O)N1CCN(c2cc(NCCC(=O)O)c3c4c(onc24)-c2ccccc2C3=O)CC1	.	40.2*	.	.	.
Cc1ccc(C2CC(=O)N3CN(c4ccc(Br)cc4)CSC3=C2C#N)o1 (stereo unspecified)	8.9	10.5	5.2	81.7*	-0.8
Cc1cccc(N2C(=O)c3cccc4c(N)ccc(c34)C2=O)c1	28.8	18.6	11.1	161.6*	16.4
CCCCCCCCN1N=N[C@H]2[C@H]1[C@@H]1C[C@H]2N(C(=O)OC(C)(C)C)O1	6.1	4.9	1.1	-1.3	4.9
CCC[C@@H](CN1CCC[C@H]1CN1C(N)=NC[C@@H]1Cc1ccccc1)N1C[C@@H](Cc2ccccc2)N(CCc2ccc(Cl)c(Cl)c2)C1=N	33.6*	-5.3	11.3	1.0	-3.3
CN(C)CCCn1c(=S)[nH]c2ccccc2c1=O	0.1	4.2	-3.0	11.9	-6.9
Cc1ccc(S(=O)(=O)N2CCC(=O)N([C@H](CO)Cc3ccccc3)CC2)cc1	-1.8	.	7.1	-5.2	0.9
Cc1ccc(-c2cc(C(=O)N3CCN(c4ncccn4)CC3)c3cc(Br)ccc3n2)o1	-1.4	-8.5	-4.4	49.4*	-7.0
Cc1nc2cc(C(=O)O)ccc2s1	-1.5	3.9	4.1	21.4*	-2.0
CC1CCC(NC(=O)COC(=O)CSc2ccc(C(N)=O)cc2[N+](=O)[O-])CC1 (stereo unspecified)	4.2	-1.9	3.2	13.7	2.6
O=C(COC(=O)c1ccc(-n2cnnn2)cc1)Nc1cc(Cl)ccc1F	-6.6	-14.0	-7.7	-0.7	0.5
COc1ccc(S(=O)(=O)N2N=C(c3cccc(NS(C)(=O)=O)c3)CC2c2ccco2)cc1 (stereo unspecified)	6.4	-5.8	-7.6	23.5*	-1.3
O=S(=O)(Nc1cc(Sc2cccc3cccnc23)c(O)c2ccccc12)c1ccc(F)cc1	37.7*	.	9.9	72.8*	-2.7
Cn1c(SCC(=O)c2ccccc2)nnc1-c1ccco1	2.6	0.6	2.6	0.2	6.7
CC(C)CCNC(=O)C12CN(Cc3ccccc3)CC1C(c1ccc([N+](=O)[O-])cc1)=NO2 (stereo unspecified)	-9.3	-14.4	5.3	21.8*	1.1

Assay outcomes from PubChem.
